ChEMBL document CHEMBL1138567, “Regioselective synthesis and antimicrobial screening of novel ketocarbazolodispiropyrrolidine derivatives” (2009)

Key:
Assay type in all cases: functional
Conditions in all cases: read-out: IZ
[1] = tested on: Proteus vulgaris; assay: Antimicrobial activity against Proteus vulgaris at 25 ug/ml after 24 hrs by agar diffusion method
How it was run: (§1)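 Agar well diffusion: petri plates (9 cm) with about 9 ml nutrient agar, seeded with the test organism. Wells cut with a cork borer and loaded with test compound at 25, 50, 75 or 100 per ml; tetracycline as control. Incubated 37 °C for 24 h; average inhibition-zone diameter around wells measured (mm).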

[2] = tested on: Proteus vulgaris; assay: Antimicrobial activity against Proteus vulgaris at 50 ug/ml after 24 hrs by agar diffusion method; how it was run: as §1
[3] = tested on: Proteus vulgaris; assay: Antimicrobial activity against Proteus vulgaris at 75 ug/ml after 24 hrs by agar diffusion method; how it was run: as §1
[4] = tested on: Proteus vulgaris; assay: Antimicrobial activity against Proteus vulgaris at 100 ug/ml after 24 hrs by agar diffusion method; how it was run: as §1
[5] = tested on: Proteus mirabilis; assay: Antimicrobial activity against Proteus mirabilis at 25 ug/ml after 24 hrs by agar diffusion method; how it was run: as §1
[6] = tested on: Proteus mirabilis; assay: Antimicrobial activity against Proteus mirabilis at 50 ug/ml after 24 hrs by agar diffusion method; how it was run: as §1
[7] = tested on: Proteus mirabilis; assay: Antimicrobial activity against Proteus mirabilis at 75 ug/ml after 24 hrs by agar diffusion method; how it was run: as §1
[8] = tested on: Proteus mirabilis; assay: Antimicrobial activity against Proteus mirabilis at 100 ug/ml after 24 hrs by agar diffusion method; how it was run: as §1
[9] = tested on: Staphylococcus aureus; assay: Antimicrobial activity against Staphylococcus aureus at 50 ug/ml after 24 hrs by agar diffusion method; how it was run: as §1
[10] = tested on: Staphylococcus aureus; assay: Antimicrobial activity against Staphylococcus aureus at 75 ug/ml after 24 hrs by agar diffusion method; how it was run: as §1
[11] = tested on: Staphylococcus aureus; assay: Antimicrobial activity against Staphylococcus aureus at 100 ug/ml after 24 hrs by agar diffusion method; how it was run: as §1
[12] = tested on: Salmonella enterica subsp. enterica serovar Typhi str. CT18; assay: Antimicrobial activity against Salmonella typhi at 50 ug/ml after 24 hrs by agar diffusion method
How it was run: (§2)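 Agar well diffusion: about 9 ml nutrient agar in 9 cm Petri plates, seeded with the test organism. Wells cut with a cork borer and loaded with test compound at 25–100 per ml; tetracycline as control. Plates incubated 24 h at 37 °C. Read-out is the average diameter of the inhibition zone around each well, in mm.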

[13] = tested on: Salmonella enterica subsp. enterica serovar Typhi str. CT18; assay: Antimicrobial activity against Salmonella typhi at 75 ug/ml after 24 hrs by agar diffusion method; how it was run: as §2
[14] = tested on: Salmonella enterica subsp. enterica serovar Typhi str. CT18; assay: Antimicrobial activity against Salmonella typhi at 100 ug/ml after 24 hrs by agar diffusion method; how it was run: as §2
[15] = tested on: Staphylococcus aureus; assay: Antimicrobial activity against Staphylococcus aureus at 25 ug/ml after 24 hrs by agar diffusion method; how it was run: as §1
[16] = tested on: Salmonella enterica subsp. enterica serovar Typhi str. CT18; assay: Antimicrobial activity against Salmonella typhi at 25 ug/ml after 24 hrs by agar diffusion method; how it was run: as §2

## CN1C[C@@H](c2ccc(Br)cc2)[C@@]2(CCc3c([nH]c4ccccc34)C2=O)C12C(=O)c1ccccc1C2=O
[1]
  zone of inhibition at 25 µg/mL: 9 mm
[2]
  zone of inhibition at 50 µg/mL: 13 mm
[3]
  zone of inhibition at 75 µg/mL: 16 mm
[4]
  zone of inhibition at 100 µg/mL: 18 mm
[5]
  zone of inhibition at 25 µg/mL: 9 mm
[6]
  zone of inhibition at 50 µg/mL: 11 mm
[7]
  zone of inhibition at 75 µg/mL: 14 mm
[8]
  zone of inhibition at 100 µg/mL: 16 mm
[9]
  zone of inhibition at 50 µg/mL: 12 mm
[10]
  zone of inhibition at 75 µg/mL: 19 mm
[11]
  zone of inhibition at 100 µg/mL: 21 mm
[12]
  zone of inhibition at 50 µg/mL: 9 mm
[13]
  zone of inhibition at 75 µg/mL: 18 mm
[14]
  zone of inhibition at 100 µg/mL: 19 mm

## CN1C[C@@H](c2ccc(Cl)cc2)[C@@]2(CCc3c([nH]c4ccccc34)C2=O)C12C(=O)c1ccccc1C2=O
[2]
  zone of inhibition at 50 µg/mL: 14 mm
[3]
  zone of inhibition at 75 µg/mL: 18 mm
[4]
  zone of inhibition at 100 µg/mL: 24 mm
[6]
  zone of inhibition at 50 µg/mL: 9 mm
[7]
  zone of inhibition at 75 µg/mL: 14 mm
[8]
  zone of inhibition at 100 µg/mL: 23 mm
[15]
  zone of inhibition at 25 µg/mL: 9 mm
[9]
  zone of inhibition at 50 µg/mL: 11 mm
[10]
  zone of inhibition at 75 µg/mL: 16 mm
[11]
  zone of inhibition at 100 µg/mL: 19 mm
[16]
  zone of inhibition at 25 µg/mL: 9 mm
[12]
  zone of inhibition at 50 µg/mL: 13 mm
[13]
  zone of inhibition at 75 µg/mL: 16 mm
[14]
  zone of inhibition at 100 µg/mL: 19 mm

## Cc1ccc([C@@H]2CN(C)C3(C(=O)c4ccccc4C3=O)[C@]23CCc2c([nH]c4ccccc24)C3=O)cc1
[3]
  zone of inhibition at 75 µg/mL: 9 mm
[4]
  zone of inhibition at 100 µg/mL: 12 mm
[5]
  zone of inhibition at 25 µg/mL: 9 mm
[6]
  zone of inhibition at 50 µg/mL: 11 mm
[7]
  zone of inhibition at 75 µg/mL: 14 mm
[8]
  zone of inhibition at 100 µg/mL: 18 mm
[15]
  zone of inhibition at 25 µg/mL: 9 mm
[9]
  zone of inhibition at 50 µg/mL: 14 mm
[10]
  zone of inhibition at 75 µg/mL: 18 mm
[11]
  zone of inhibition at 100 µg/mL: 21 mm
[12]
  zone of inhibition at 50 µg/mL: 9 mm
[13]
  zone of inhibition at 75 µg/mL: 14 mm
[14]
  zone of inhibition at 100 µg/mL: 16 mm

## CN1C[C@@H](c2ccc(Br)cc2)[C@@]2(CCc3c([nH]c4ccccc34)C2=O)[C@]12C(=O)Nc1ccccc12
[1]
  zone of inhibition at 25 µg/mL: 11 mm
[2]
  zone of inhibition at 50 µg/mL: 14 mm
[3]
  zone of inhibition at 75 µg/mL: 18 mm
[4]
  zone of inhibition at 100 µg/mL: 21 mm
[5]
  zone of inhibition at 25 µg/mL: 11 mm
[6]
  zone of inhibition at 50 µg/mL: 14 mm
[7]
  zone of inhibition at 75 µg/mL: 16 mm
[8]
  zone of inhibition at 100 µg/mL: 18 mm
[15]
  zone of inhibition at 25 µg/mL: 11 mm
[9]
  zone of inhibition at 50 µg/mL: 15 mm
[10]
  zone of inhibition at 75 µg/mL: 18 mm
[11]
  zone of inhibition at 100 µg/mL: 22 mm
[12]
  zone of inhibition at 50 µg/mL: 9 mm
[13]
  zone of inhibition at 75 µg/mL: 13 mm
[14]
  zone of inhibition at 100 µg/mL: 16 mm

## COc1ccc([C@@H]2CN(C)C3(C(=O)c4ccccc4C3=O)[C@]23CCc2c([nH]c4ccccc24)C3=O)cc1
[1]
  zone of inhibition at 25 µg/mL: 13 mm
[2]
  zone of inhibition at 50 µg/mL: 15 mm
[3]
  zone of inhibition at 75 µg/mL: 16 mm
[4]
  zone of inhibition at 100 µg/mL: 21 mm
[5]
  zone of inhibition at 25 µg/mL: 13 mm
[6]
  zone of inhibition at 50 µg/mL: 15 mm
[7]
  zone of inhibition at 75 µg/mL: 17 mm
[8]
  zone of inhibition at 100 µg/mL: 20 mm
[15]
  zone of inhibition at 25 µg/mL: 9 mm
[9]
  zone of inhibition at 50 µg/mL: 13 mm
[10]
  zone of inhibition at 75 µg/mL: 15 mm
[11]
  zone of inhibition at 100 µg/mL: 20 mm
[12]
  zone of inhibition at 50 µg/mL: 11 mm
[13]
  zone of inhibition at 75 µg/mL: 16 mm
[14]
  zone of inhibition at 100 µg/mL: 21 mm

## CN1C[C@@H](c2ccccc2)[C@@]2(CCc3c([nH]c4ccccc34)C2=O)[C@]12C(=O)c1cccc3cccc2c13
[2]
  zone of inhibition at 50 µg/mL: 14 mm
[3]
  zone of inhibition at 75 µg/mL: 18 mm
[4]
  zone of inhibition at 100 µg/mL: 21 mm
[5]
  zone of inhibition at 25 µg/mL: 11 mm
[6]
  zone of inhibition at 50 µg/mL: 13 mm
[7]
  zone of inhibition at 75 µg/mL: 22 mm
[8]
  zone of inhibition at 100 µg/mL: 32 mm
[15]
  zone of inhibition at 25 µg/mL: 14 mm
[9]
  zone of inhibition at 50 µg/mL: 19 mm
[10]
  zone of inhibition at 75 µg/mL: 21 mm
[11]
  zone of inhibition at 100 µg/mL: 26 mm
[16]
  zone of inhibition at 25 µg/mL: 11 mm
[12]
  zone of inhibition at 50 µg/mL: 14 mm
[13]
  zone of inhibition at 75 µg/mL: 20 mm
[14]
  zone of inhibition at 100 µg/mL: 28 mm
